Several values for one entry are separate records, joined by “and”; a condition that tells them apart may be missing. Equal entries are not always repeated.
Tests used:
Hsp90α S52A (1-236) = Hsp90α S52A (1-236) (Homo sapiens, UniProt P07900, S52A); test: ITC binding to Hsp90α S52A mutant NTD; conditions: for C-values / Kd / TΔS / ΔG / ΔH / N: ITC, 298 K; for N: stoichiometry, one-site model; for fold change in affinity, Hsp90α S52A vs wild type Hsp90α: ratio of ITC KD
Outline: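 Human Hsp90α NTD (1-236) S52A, N-terminal His-tagged, expressed in E. coli Rosetta (DE3), purified by Ni-NTA then size exclusion. ITC in matched 40 mM HEPES-KOH pH 7.4, 100 mM NaCl, 1% DMSO. 255 or 393 μM protein was injected into 33.0 or 41.8 μM test compound. Wild type was run alike: 503 or 336 μM into 50.7 or 30.1 μM. One-site fit; mean of two titrations ± SEM.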

Hsp90β NTD = Hsp90β NTD (Homo sapiens, UniProt P08238); test: ITC binding to Hsp90β NTD; conditions: 298 K; for N: stoichiometry, one-site model
Chain of Hsp90β NTD (P08238 1-221 limits assumed): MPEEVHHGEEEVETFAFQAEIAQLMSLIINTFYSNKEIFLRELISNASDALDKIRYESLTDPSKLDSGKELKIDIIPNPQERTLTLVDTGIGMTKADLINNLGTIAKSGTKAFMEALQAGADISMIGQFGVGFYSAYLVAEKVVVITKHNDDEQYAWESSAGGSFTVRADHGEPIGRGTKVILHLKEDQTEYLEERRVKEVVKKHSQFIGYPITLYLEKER
Outline: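 Human Hsp90β NTD, N-terminal His-tagged, expressed in E. coli Rosetta (DE3), purified by Ni-NTA then size exclusion. ITC in matched 40 mM HEPES-KOH pH 7.4, 100 mM NaCl, 1% DMSO. 891 or 885 μM protein was injected into 93.3 or 97.8 μM test compound in the cell. For ATP/ADP, protein was in the cell and nucleotide in the syringe. One-site fit; mean of two titrations ± SEM.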

Hsp90α (1-236) NTD [1] = test: ITC binding to Hsp90α NTD; design: species or system Human; conditions: preference for Hsp90α over Hsp90β from ITC KD
Outline: (§1)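 Human Hsp90α residues 1-236, N-terminal His-tagged, expressed in E. coli Rosetta (DE3), purified by Ni-NTA and size exclusion. ITC in matched 40 mM HEPES-KOH pH 7.4, 100 mM NaCl, 1% DMSO. Protein (503 or 336 μM) titrated into test compound (50.7 or 30.1 μM); nucleotides titrated into protein. One-site fit, mean of two titrations ± SEM.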

Hsp90α (1-236) NTD [2] = target: Hsp90α (1-236) NTD (Homo sapiens, UniProt P07900); test: ITC binding to Hsp90α NTD; conditions: ITC, 298 K; for N: stoichiometry, one-site model
Outline: as §1

Hsp90β = conditions: competition binding assays; cited from earlier work

| Compound | C-values (Hsp90α S52A (1-236)) | Kd (Hsp90α S52A (1-236)) | TΔS (Hsp90α S52A (1-236)) | ΔG (Hsp90α S52A (1-236)) | ΔH (Hsp90α S52A (1-236)) | N (Hsp90α S52A (1-236)) | fold change in affinity, Hsp90α S52A vs wild type Hsp90α (Hsp90α S52A (1-236)) | C-values (Hsp90β NTD) | Kd (Hsp90β NTD) | TΔS (Hsp90β NTD) | ΔG (Hsp90β NTD) | ΔH (Hsp90β NTD) | N (Hsp90β NTD) | α/β selectivity, KD (ITC) (Hsp90α (1-236) NTD [1]) | C-values (Hsp90α (1-236) NTD [2]) | Kd (Hsp90α (1-236) NTD [2]) | TΔS (Hsp90α (1-236) NTD [2]) | ΔG (Hsp90α (1-236) NTD [2]) | ΔH (Hsp90α (1-236) NTD [2]) | N (Hsp90α (1-236) NTD [2]) | further results |
| --- | --- | --- | --- | --- | --- | --- | --- | --- | --- | --- | --- | --- | --- | --- | --- | --- | --- | --- | --- | --- | --- |
| Nc1ncnc2c1ncn2[C@@H]1O[C@H](COP(=O)(O)OP(=O)(O)OP(=O)(O)O)[C@@H](O)[C@H]1O [ATP] | 1.26 – 1.29 | 239 ± 0.71 µM | -12.7 ± 0.85 kcal/mol | -4.95 ± 0.07 kcal/mol | -17.7 ± 0.78 kcal/mol | 0.592 ± 0.026 | 1.14 ± 0.12 fold | 1.00 – 1.19 | 281 ± 39.6 µM | -12.3 ± 2.55 kcal/mol | -4.90 ± 0.14 kcal/mol | -17.2 ± 2.40 kcal/mol | 0.707 ± 0.112 | 1.3 ± 0.2 fold | 1.13 – 1.44 | 209 ± 21.9 µM | -12.0 ± 1.84 kcal/mol | -5.05 ± 0.07 kcal/mol | -17.1 ± 1.77 kcal/mol | 0.691 ± 0.066 | – |
| Nc1ncnc2c1ncn2[C@@H]1O[C@H](COP(=O)(O)OP(=O)(O)O)[C@@H](O)[C@H]1O [ADP] | 16.7 – 18.2 | 9.06 ± 0.93 µM | -13.0 ± 0.21 kcal/mol | -6.85 ± 0.07 kcal/mol | -19.8 ± 0.14 kcal/mol | 0.756 ± 0.100 | 1.05 ± 0.11 fold | 6.74 – 14.1 | 12.4 ± 1.77 µM | -12.9 ± 0.99 kcal/mol | -6.75 ± 0.07 kcal/mol | -19.7 ± 0.92 kcal/mol | 0.813 ± 0.042 | 1.4 ± 0.2 fold | 8.40 – 11.1 | 8.6 µM and 8.59 µM | -13.0 ± 0.28 kcal/mol | -6.90 ± 0.00 kcal/mol | -19.9 ± 0.28 kcal/mol | 0.752 ± 0.014 | – |
| CC(C)c1cc(C(=O)N2Cc3ccccc3C2)c(O)c2cnoc12 [KUNB31] | – | – | – | – | – | – | – | – | – | – | – | – | – | – | – | – | – | – | – | – | preference for Hsp90β over Hsp90α (Hsp90β): 50 fold |

From article PMC6718336 (Proteins, 2019)
